In PubChem BioAssay AID822 (SRMLSC, 2007) one finds EC50 data, which are given here for 94 molecules.

Active and inactive are the calls of the source.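 Rule for the calls: active = half-maximal effective dose for blocking growth of human endothelial cells at most 100 µM; inactive = the rest.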

What is called EC50 is the concentration that produces a half-maximal response.

This experiment deals with HUVEC proliferation, viability ATP luminescence. In words: HUVEC proliferation inhibition, dose response, cell-based, ATP luminescence (AID 822).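 Note: cells exposed to compound for 72 h before the ATP read.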 Summed up: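 Assay system: HUVEC primary endothelial cells, low passage (≤12) / Input: 1250 cells per well / Compound dosing: dose series 0.039 to 20 µM, DMSO 0.2% / Timing: 72 h compound exposure at 37 °C / Measured by: CellTiter-Glo ATP luminescence / Read-out: percent viability relative to median untreated cell signal, EC50 via four-parameter fit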
`COc1c(F)c(F)c(C(=O)Nc2ccc(N3CCN(Cc4ccccc4)CC3)cc2)c(F)c1F`: the half-maximal effective concentration (EC50) is 10.9 µM.

Consider `CCOC(=O)N1CCc2c(sc(NC(=O)c3ccc(S(=O)(=O)N4CCCC4)cc3)c2C#N)C1`, for which the half-maximal effective concentration (EC50) is 17.5 µM.

As for `CC1(C)CC(=O)C2=C(C1)Oc1nc3ccccc3cc1C2C(C#N)C#N` (centres undefined), the EC50 is 11.4 µM.

Consider `Cc1cccc(Nc2nc(NCc3ccco3)nc(N3CCOCC3)n2)c1`, for which the concentration giving a half-maximal response (EC50) is 2.15 µM.

On to `C=CCN1C(=Nc2cccnc2)SCC1(O)c1ccc(C)cc1` (centres undefined), for which the EC50 was 11.2 µM.

Consider `O=C(/C=C/c1ccc(Cl)cc1)c1cccnc1`, for which the EC50 was 17.2 µM.

Take `O=C(Nc1ccc(OC(F)F)c(Cl)c1)Nc1ccc2c(c1)OCO2`: the EC50 was 14.8 µM.

As to `COc1ccc(CNC(=O)C(C#N)c2nc3ccccc3nc2N2CCN(C)CC2)cc1` (centres undefined), the half-maximal effective concentration (EC50) is 6.92 µM.

Take `O=C1c2[nH]nc(-c3ccccc3O)c2C(c2cccc(Cl)c2)N1Cc1ccco1` (centres undefined): the half-maximal effective concentration (EC50) is 11 µM.

In the case of `O=C(Nc1nccs1)c1c(O)c2cccc3c2n(c1=O)CCC3`, the 50% effective concentration (EC50) is 20.4 µM.

Consider `COc1cc(/C=c2\s/c(=C(/C#N)C(=O)N3CCCC3)n(-c3ccccc3)c2=O)ccc1O`, for which the concentration for a half-maximal effect (EC50) is 16.3 µM.

Regarding `CCCCCn1c(CN2CCN(c3cc(Cl)ccc3C)CC2)nc2c1c(=O)[nH]c(=O)n2C`, the EC50 was 3.21 µM.

With `Cc1occc1-c1nnc(SCC(=O)NCc2cccs2)n1-c1ccc(F)cc1`, the half-maximal effective concentration (EC50) was 15.2 µM.

As to `COc1ccc2[nH]c(=O)c(CN(C3CCCCC3)C(c3nnnn3Cc3ccco3)C(C)C)cc2c1` (centres undefined), the EC50 is 8.72 µM.

With `O=C(N/N=C/c1ccco1)c1cc(-c2ccc3ccccc3c2)n[nH]1`, the concentration for a half-maximal effect (EC50) is 9.25 µM.

In the case of `Oc1ccccc1NCC(O)Cn1ccc2ccccc21` (centres undefined), the EC50 was 8.76 µM.

`COc1ccc2cc3cc(C(=O)Nc4ccc5c(c4)OCCO5)oc3nc2c1`: the EC50 was 11.7 µM.

For `O=C1Nc2ccccc2/C1=C/C(=O)c1cccs1`, the 50% effective concentration (EC50) is 7.52 µM.

In the case of `COc1ccc(Nc2nc(N3CCCC3)nc3ccccc23)c(OC)c1`, the EC50 was 12.5 µM.

For `Nc1c(C(=O)NCc2ccccc2)nnn1Cc1cccc(Cl)c1`, the concentration for a half-maximal effect (EC50) is 13.9 µM.

For `CC(=O)n1cc(-c2ccncc2)c2ccccc21`, the EC50 is > 10 µM (inactive).

As for `c1ccc2c(c1)oc1c(Nc3ccc(CN4CCOCC4)cc3)ncnc12`, the EC50 was 5.35 µM.

For the molecule `Cc1cccc2c1N(CCCOc1ccc(C(C)(C)C)cc1)C(=O)C2=O`, the EC50 was 9.1 µM.

Turning to `CC(C)c1ccc(C2C3CSCC=C3C(C#N)=C(N)C2(C#N)C#N)cc1` (centres undefined), the half-maximal effective concentration (EC50) was 4.86 µM.

Consider `OC(COc1ccc(Cl)c2ccccc12)CN1CCN(c2ccccn2)CC1` (centres undefined), for which the concentration for a half-maximal effect (EC50) is 12.3 µM.

As for `COc1ccc(-n2nnnc2S(=O)(=O)CC(=O)N2CCCCC2)cc1`, the EC50 is 7.76 µM.

On to `Cc1ccc2c(c1)[nH]c1c(N3CCN(Cc4ccccc4)CC3)ncnc12`, for which the EC50 is 7.57 µM.

Turning to `COc1ccccc1N1C(=O)N(C(C)=O)C2C1Nc1ccccc1N2C` (centres undefined), the EC50 is 6.17 µM.

As for `Cc1ccc(C)c(C(C)NC(=O)C2C3CCC(O3)C2C(=O)O)c1` (centres undefined), the concentration giving a half-maximal response (EC50) was 16.3 µM.

Turning to `Oc1ccccc1-c1cc(-c2ccccc2Cl)[nH]n1`, the EC50 is 12.5 µM.

`Cc1ccccc1CS(=O)(=O)c1nnc([C@H](Cc2ccccc2)NC(=O)OC(C)(C)C)o1`: the concentration giving a half-maximal response (EC50) is 11.4 µM.

`CCCOC(=O)c1ccc(Oc2cn[nH]c2-c2ccc(OC)cc2O)cc1`: the EC50 was 12.3 µM.

Regarding `CC(C)OCCCN1C(=O)c2[nH]nc(-c3ccccc3O)c2C1c1cccc(Cl)c1` (centres undefined), the EC50 is 15.7 µM.

As for `Cc1cc(/C=N/n2cnnc2)c(C)n1-c1ccccc1`, the concentration giving a half-maximal response (EC50) is 19.8 µM.

Regarding `COc1cccc(-c2cc(C(=O)Nc3cc(C)n(Cc4ccc(Cl)cc4)n3)no2)c1`, the EC50 was 12.3 µM.

For `CCCOC(=O)c1ccc(Oc2cn[nH]c2-c2ccc(OCC)cc2O)cc1`, the concentration for a half-maximal effect (EC50) is 9.51 µM.

For `Cc1cc(C)c2c(=O)n(CC(=O)NCCCN3CCN(c4ccccc4F)CC3)sc2n1`, the EC50 was 12.3 µM.

Regarding `O=C1NCCCC2c3cc(O)c4ccccc4c3OC12N1CCCCC1` (centres undefined), the concentration giving a half-maximal response (EC50) was 3.25 µM.

For the molecule `Cc1coc2c(O)cc3c(c12)OC1(N2CCCCC2)C(=O)NCCCC31` (centres undefined), the EC50 is 7.41 µM.

`Cc1nn(Cc2ccc(Cl)c(Cl)c2)c(C)c1NC(=O)c1cc(-c2ccc3c(c2)OCO3)on1`: the EC50 was 1.35 µM.

Consider `CCN(CCNC(=O)C1CCN(Cc2nc(-c3ccc(Cl)cc3)oc2C)CC1)c1ccccc1`, for which the concentration giving a half-maximal response (EC50) was 5.82 µM.

Turning to `O=C(CCC1CCCC1)c1c(O)c2ccccc2oc1=O`, the EC50 is 4.67 µM.

As to `CC(C)c1nnc(NC(=O)CCS(=O)(=O)c2nc(-c3cccs3)cc(C(F)(F)F)n2)s1`, the EC50 is 9.9 µM.

Turning to `COc1cc2nc(NCCCN3CCN(C)CC3)n3nc(-c4ccccc4)nc3c2cc1OC`, the concentration for a half-maximal effect (EC50) was 10.5 µM.

For `Cc1cc(C)n(-c2nc(SCC(=O)N3CCCC3)c3c4c(sc3n2)CCCC4)n1`, the EC50 was 19.4 µM.

With `Cc1c(CCOC(=O)C2C3CC4CC(C3)CC2C4)sc[n+]1CC(=O)c1ccc(Br)cc1` (centres undefined), the EC50 was 11.4 µM.

Regarding `Cc1cc(NC(=O)CSc2nc3c(sc4ccccc43)c(=O)n2CCCN2CCOCC2)n[nH]1`, the EC50 was 18.2 µM.

Take `COc1ccccc1-c1cc(C(=O)Nc2cc(C)n(Cc3ccc(Cl)cc3)n2)no1`: the EC50 is 5.84 µM.

`NS(=O)(=O)c1ccc(N=Cc2c(O)n(C3CCCCC3)c(=O)n(C3CCCCC3)c2=O)cc1`: the concentration for a half-maximal effect (EC50) is 5 µM.

On to `COc1ccc(C(=O)C(CN2CCOCC2)c2ccccc2)cc1` (centres undefined), for which the half-maximal effective concentration (EC50) is 11.7 µM.

For `O=C(CC1CCCCC1)c1c(O)c2ccccc2oc1=O`, the 50% effective concentration (EC50) was 4.66 µM.

With `C=CCn1c(SCC(=O)c2c(N)n(CCC)c(=O)n(C)c2=O)nc2sc(CC)cc2c1=O`, the EC50 is 14.9 µM.

As for `Cc1ccc2c(c1)NC(=O)C(CC(=O)NCCCN1CCN(c3cc(Cl)ccc3C)CC1)O2` (centres undefined), the EC50 is 7.12 µM.

As for `Cc1ccccc1CS(=O)(=O)c1nnc([C@H](CC(C)C)NC(=O)OC(C)(C)C)o1`, the EC50 was 12 µM.

For the molecule `CCCc1nc(SCC(=O)N2CCC(Cc3ccccc3)CC2)c2c(=O)n(C)c(=O)n(C)c2n1`, the 50% effective concentration (EC50) was 10.5 µM.

Take `CC1(C)Cc2c(c(N3CCOCC3)nc3snc(N)c23)CO1`: the EC50 is 11 µM.

As for `C=CCOC(=O)C1=C(C)NC(SCC(=O)Nc2nccs2)=C(C#N)C1c1cccs1` (centres undefined), the 50% effective concentration (EC50) is 6.19 µM.

For `CCOC(=O)c1sc(NC(=O)CSc2nnnn2-c2ccc(C)c(C)c2)nc1C`, the half-maximal effective concentration (EC50) was 6.65 µM.

With `Cc1cccc(C)c1N1CCN(c2ccc3nnc(C(F)(F)F)n3n2)CC1`, the concentration giving a half-maximal response (EC50) was 5.78 µM.

With `O=S(=O)(CCN(CCS(=O)(=O)C(F)(F)F)CC1CCCO1)C(F)(F)F` (centres undefined), the EC50 is 12.5 µM.

Consider `CC(=O)Oc1ccc(N(C(C)=O)S(=O)(=O)c2cccs2)c2ccccc12`, for which the EC50 is 9 µM.

With `Cc1cc(C)n(-c2nc(NCCCO)c3c4c(sc3n2)CCCC4)n1`, the EC50 was 2.41 µM.

On to `Cc1ccc(-n2c(SCC(=O)Nc3ccc4c(c3)OCO4)nnc2-c2cccs2)cc1`, for which the EC50 is 8.21 µM.

In the case of `COC(=O)COc1ccc(S(=O)(=O)NCCC2=CCCCC2)cc1`, the half-maximal effective concentration (EC50) was 10.4 µM.

`c1ccc(-c2nccc(-c3ccc(-n4cnc5ccccc54)cc3)n2)cc1`: the half-maximal effective concentration (EC50) is 14.9 µM.

For the molecule `CCOC(=O)c1cccc2c1-c1ccccc1/C2=N/O`, the EC50 was 1.31 µM.

Regarding `CCn1c(=O)cc(C(=O)OC)sc1=Nc1ccc(F)c(F)c1`, the concentration for a half-maximal effect (EC50) was 11.7 µM.

`COc1ccc(CNC(=O)c2cc3c(C)nc4ccccc4c3o2)c(OC)c1`: the EC50 was 11.8 µM.

With `O=C(Nc1cccc(-c2nc3ncccc3o2)c1)c1cc2ccccc2o1`, the EC50 was 14.1 µM.

Turning to `Cc1ccc(-c2nc3cccnc3o2)cc1NC(=O)COc1ccc(C(C)(C)C)cc1`, the EC50 was 9 µM.

In the case of `CCOc1ccc2nc(NC(=O)CN3CCC(n4nnc5cc(F)ccc54)CC3)sc2c1`, the EC50 is 8.42 µM.

Regarding `CCCc1cc(C(=O)Cc2ccc(F)cc2)c(O)cc1O`, the EC50 is 10 µM.

Turning to `Cc1nn(CC(=O)Nc2ccc3c(c2)oc2ccccc23)c(=O)c2ccccc12`, the EC50 was 6.25 µM.

For the molecule `CCCCc1ccc(Nc2nc(CCC)cc(=O)[nH]2)cc1`, the EC50 is 9.15 µM.

For `CC(=O)c1cccc(NC(=O)Nc2ccc3c(c2)N(C)C(=O)CS3)c1`, the half-maximal effective concentration (EC50) was 9.94 µM.

Turning to `CNC(=O)c1ccc(-c2sc3nc(N4CCOCC4)c4c(c3c2N)CCCC4)o1`, the half-maximal effective concentration (EC50) is 10.5 µM.

With `COc1ccc(C(=O)C(CN2CCOCC2)c2ccccc2)cc1F` (centres undefined), the EC50 was 7.19 µM.

With `Cc1cc(C)c2c(c1)SC1=NC(c3ccccc3)(C(F)(F)F)NC(=O)N12` (centres undefined), the concentration for a half-maximal effect (EC50) was 8.47 µM.

Regarding `CC1=NOC(=O)/C1=C/c1ccc(-c2ccc(Cl)cc2)o1`, the half-maximal effective concentration (EC50) was 4.06 µM.

For `COc1ccc(-n2c(SCC(=O)Nc3sc4c(c3C#N)CCCC4)nnc2-c2ccc(O)cc2)cc1`, the EC50 is 4.32 µM.

In the case of `Cc1ccc(-c2nn3c(C)nnc3s2)cc1NC(=O)c1ccc(-c2cccc(Cl)c2)o1`, the 50% effective concentration (EC50) was 4.71 µM.

Consider `CN1CCN(c2ccc(NC(=O)c3cccc(OCc4ccccc4)c3)cc2)CC1`, for which the concentration giving a half-maximal response (EC50) is 11.4 µM.

Regarding `CCOC(=O)C1=C(Cc2ccc(F)cc2)C(=O)c2ccccc2C1=O`, the EC50 was 13.6 µM.

Regarding `CN1CCN(c2nc3ccccc3nc2C(C#N)C(=O)OC2CCCCC2)CC1` (centres undefined), the EC50 is 3.87 µM.

On to `CCOC(=O)c1cc2c(N)c(C(=O)c3cc(C#N)c(SC)nc3C)sc2nc1C`, for which the EC50 was 5.27 µM.

With `CCOC(=O)c1ccc(NC(=O)CCc2nc(-c3cccc(C)c3)no2)cc1`, the concentration for a half-maximal effect (EC50) was 19.2 µM.

Regarding `CCOC(=O)c1c(N)sc2c(OC)c(Br)ccc12`, the 50% effective concentration (EC50) was 16.8 µM.

Take `CCCCc1oc2ccccc2c1C(=O)c1cc(I)c(OCCN(CC)CC)c(I)c1`: the half-maximal effective concentration (EC50) is 5.72 µM.

`CCc1ccc(NC(=O)CCc2nc3cccnc3n2Cc2ccc(OC)cc2)cc1`: the 50% effective concentration (EC50) is 13.3 µM.

For the molecule `O=C(C#Cc1cccc([N+](=O)[O-])c1)c1ccccc1`, the 50% effective concentration (EC50) was 20.3 µM.

Consider `Oc1ccccc1/C=N/Nc1nccnc1Cl`, for which the EC50 was 6.28 µM.

With `COc1ccc(-n2nc(C(=O)NCc3ccco3)c3c4ccccc4n(C)c3c2=O)cc1Cl`, the EC50 was 19.7 µM.

For `Cc1cccc(NC(=O)Nc2cccc(Oc3c(F)c(F)c(F)c(F)c3F)c2)c1`, the concentration giving a half-maximal response (EC50) is 15.3 µM.

In the case of `CCc1[nH]nc2c1C(c1ccc(Br)s1)C(C#N)=C(N)O2` (centres undefined), the EC50 was 14 µM.
